Experiments:
[1] = target: 5-hydroxytryptamine receptor 2B (Homo sapiens, UniProt P41595); experiment: Binding affinity to 5HT2B
How it was run: (§1)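 Ki values come from radioligand binding run by the NIMH Psychoactive Drug Screening Program (PDSP) under its standard conditions. Values are means ± SEM from triplicate assays.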

[2] = target: T1, 5-hydroxytryptamine receptor 1A (Homo sapiens, UniProt P08908); experiment: Binding affinity to 5HT1A; how it was run: as §1
T1 sequence (P08908 whole entry): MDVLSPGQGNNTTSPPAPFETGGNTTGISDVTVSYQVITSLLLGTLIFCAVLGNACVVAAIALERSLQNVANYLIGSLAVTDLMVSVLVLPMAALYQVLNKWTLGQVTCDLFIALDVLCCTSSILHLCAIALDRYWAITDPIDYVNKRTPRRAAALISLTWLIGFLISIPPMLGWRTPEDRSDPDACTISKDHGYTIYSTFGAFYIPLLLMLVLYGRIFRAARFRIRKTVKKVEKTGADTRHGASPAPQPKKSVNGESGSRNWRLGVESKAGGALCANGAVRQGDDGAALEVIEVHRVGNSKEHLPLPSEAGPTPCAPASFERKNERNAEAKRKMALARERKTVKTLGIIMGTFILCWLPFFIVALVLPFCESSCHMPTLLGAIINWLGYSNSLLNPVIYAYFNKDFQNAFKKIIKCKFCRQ

Rattus norvegicus = species: Rattus norvegicus; experiment: Selectivity ratio of Ki for rat sigma2 receptor to Ki rat sigma1 receptor
How it was run: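 The ratio is Ki(σ2) divided by Ki(σ1). σ1 Ki came from [³H](+)-pentazocine displacement in rat brain homogenate. σ2 Ki came from [³H]DTG displacement in PC12 cell preparation, a cell line that overexpresses σ2. Both Ki values are triplicate means; ratios above 1 mean σ1-selective.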

D(2) dopamine receptor = D(2) dopamine receptor (Homo sapiens, UniProt P14416); experiment: Binding affinity to dopamine D2; how it was run: as §1
[3] = target: Sigma non-opioid intracellular receptor 1 (Rattus norvegicus, UniProt Q9R0C9); experiment: Displacement of [3H]pentazocine from sigma1 receptor in rat brain homogenate; assay type: tissue-based
How it was run: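 σ1 affinity was measured by competitive displacement of [³H](+)-pentazocine from rat brain homogenate, using a competitive modification of the Kovacs and Larson protocol. Ki is reported as mean ± SEM from triplicate assays.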

[4] = Displacement of [3H]DTG from sigma2 receptor in rat PC12 cells; details: pc-12
[5] = Drug uptake in baboon cingulate cortex at 100 MBq, iv; assay type: ADME; details: papio hamadryas, in vivo
How it was run: (§2)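 Anaesthetized Papio hamadryas baboon; radiotracer given iv at 100 MBq in 3 mL saline, specific activity 73 GBq/μmol. Dynamic brain PET started just before injection and ran 60 min. Voxel values were decay-corrected to injection time and converted to % injected dose/mL. Regional time-activity curves came from coregistered regions of interest.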

[6] = Drug uptake in baboon frontal cortex at 100 MBq, iv; assay type: ADME, organism-based; details: papio hamadryas, in vivo; how it was run: as §2
[7] = Drug uptake in baboon striatum at 100 MBq, iv; assay type: ADME, organism-based; details: papio hamadryas, in vivo; how it was run: as §2
[8] = Drug uptake in baboon brain at 100 MBq, iv in presence of haloperidol; assay type: ADME, organism-based; details: papio hamadryas, in vivo
How it was run: (§3)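 Anaesthetized Papio hamadryas baboon; radiotracer given iv at 100 MBq in 3 mL saline, specific activity 73 GBq/μmol. Haloperidol (1 mg/kg) given iv 5 min before the tracer. Dynamic PET over 60 min, then whole-body acquisition for 2 min at each of six bed positions. Uptake expressed as decay-corrected % injected dose/mL.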

[9] = Drug uptake in baboon liver at 100 MBq, iv in presence of haloperidol; assay type: ADME, organism-based; details: papio hamadryas, in vivo; how it was run: as §3
[10] = Drug uptake in baboon kidney at 100 MBq, iv in presence of haloperidol; assay type: ADME, organism-based; details: papio hamadryas, in vivo; how it was run: as §3
[11] = Drug uptake in baboon bladder at 100 MBq, iv in presence of haloperidol; assay type: ADME, organism-based, Urinary bladder; details: papio hamadryas, in vivo; how it was run: as §3
[12] = Lipophilicity, log D of the compound; assay type: physicochemical; details: HPLC retention time
How it was run: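 Log D estimated by HPLC retention time on a C-18 column. Mobile phase methanol/0.05 M potassium phosphate buffer (65:35 v/v, pH 7.47) at 0.3 mL/min, UV 254 nm. Calibrated against standards of known log D (aniline, benzene, toluene, cumene, triphenylamine, hexachlorobenzene) using an exponential fit. Injections in triplicate and averaged.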

Sigma non-opioid intracellular receptor 1, sequence (Q9R0C9 whole entry): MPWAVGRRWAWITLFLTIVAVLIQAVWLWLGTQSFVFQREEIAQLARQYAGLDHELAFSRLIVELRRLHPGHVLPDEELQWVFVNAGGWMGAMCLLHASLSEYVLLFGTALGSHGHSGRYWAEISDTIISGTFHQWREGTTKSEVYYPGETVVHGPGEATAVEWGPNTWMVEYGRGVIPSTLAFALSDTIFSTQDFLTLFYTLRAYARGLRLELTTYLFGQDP
D(2) dopamine receptor, sequence (P14416 whole entry): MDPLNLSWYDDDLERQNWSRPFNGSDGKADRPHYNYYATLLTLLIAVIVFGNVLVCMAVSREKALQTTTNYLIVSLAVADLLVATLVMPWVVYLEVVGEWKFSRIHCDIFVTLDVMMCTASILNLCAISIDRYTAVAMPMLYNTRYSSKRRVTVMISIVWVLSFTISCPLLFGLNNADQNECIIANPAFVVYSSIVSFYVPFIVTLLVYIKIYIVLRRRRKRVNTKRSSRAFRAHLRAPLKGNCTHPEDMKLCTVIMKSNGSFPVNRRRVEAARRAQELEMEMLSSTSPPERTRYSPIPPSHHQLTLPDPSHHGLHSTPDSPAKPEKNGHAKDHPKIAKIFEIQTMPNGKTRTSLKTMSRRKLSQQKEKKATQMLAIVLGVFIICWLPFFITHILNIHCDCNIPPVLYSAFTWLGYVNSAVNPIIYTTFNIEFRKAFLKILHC
5-hydroxytryptamine receptor 2B, sequence (P41595 whole entry): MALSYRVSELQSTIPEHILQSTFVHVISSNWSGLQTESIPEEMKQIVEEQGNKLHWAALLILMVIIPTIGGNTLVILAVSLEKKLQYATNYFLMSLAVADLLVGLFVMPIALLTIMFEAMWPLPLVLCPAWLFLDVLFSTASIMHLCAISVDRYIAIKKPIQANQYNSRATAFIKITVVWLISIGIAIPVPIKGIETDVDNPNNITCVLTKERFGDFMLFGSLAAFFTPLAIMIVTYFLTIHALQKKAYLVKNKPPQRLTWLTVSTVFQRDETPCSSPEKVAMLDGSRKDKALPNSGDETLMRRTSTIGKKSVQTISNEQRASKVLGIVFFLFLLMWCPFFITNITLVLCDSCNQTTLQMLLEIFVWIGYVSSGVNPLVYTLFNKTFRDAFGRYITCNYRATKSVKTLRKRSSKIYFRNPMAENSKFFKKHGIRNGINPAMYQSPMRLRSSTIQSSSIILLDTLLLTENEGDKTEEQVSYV

| Drug uptake [5] | Drug uptake [6] | Drug uptake [7] | Drug uptake [8] | Drug uptake [9] | Drug uptake [10] | Drug uptake [11] | SMILES | Ki [1] [nM] | Ki [2] [nM] | Ratio Ki (Rattus norvegicus) | Ki (D(2) dopamine receptor) [nM] | Ki [3] [nM] | Ki [4] [nM] | logD [12] |
| --- | --- | --- | --- | --- | --- | --- | --- | --- | --- | --- | --- | --- | --- | --- |
|  |  |  |  |  |  |  | CCCOc1ccccc1CN1CCN(Cc2cc3ccccc3o2)CC1 | 116 | 2460 | 10 | > 10000 | 79 | 778 |  |
|  |  |  |  |  |  |  | FCCCOc1ccc(CN2CCN(Cc3cc4ccccc4o3)CC2)cc1 | 232 | 3300 | 51 | > 10000 | 14.7 | 752 |  |
|  |  |  |  |  |  |  | FCCCOc1cccc(CN2CCN(Cc3cc4ccccc4o3)CC2)c1 | 188 | 599 | 10 | 2920 | 232 | 2370 |  |
|  |  |  |  |  |  |  | CCCOc1ccc(CN2CCN(Cc3cc4ccccc4o3)CC2)cc1 | 655 | 4720 | 45 | > 10000 | 53.8 | 2400 |  |
|  |  |  |  |  |  |  | COc1cccc(CN2CCN(Cc3cc4ccccc4o3)CC2)c1 | 28 | 373 | 4.9 | 5730 | 16.3 | 79.5 |  |
|  |  |  |  |  |  |  | c1ccc(CN2CCN(Cc3cc4ccccc4o3)CC2)cc1 | 497 | 833 | 46 | > 10000 | 5.2 | 240 |  |
| Active | Active | Active | Not Active | Not Active | Not Active | Not Active | [11CH3]Oc1ccc(CN2CCN(Cc3cc4ccccc4o3)CC2)cc1 |  |  |  |  |  |  |  |
|  |  |  |  |  |  |  | COc1ccccc1CN1CCN(Cc2cc3ccccc3o2)CC1 | 9.7 | 806 | 0.45 | 5120 | 198 | 89 |  |
|  |  |  |  |  |  |  | CCOc1ccc(CN2CCN(Cc3cc4ccccc4o3)CC2)cc1 | 262 | 3340 | 37 | 4870 | 10.6 | 393 |  |
|  |  |  |  |  |  |  | FCCOc1cccc(CN2CCN(Cc3cc4ccccc4o3)CC2)c1 | 244 | 469 | 5.9 | 2280 | 49.7 | 292 |  |
|  |  |  |  |  |  |  | FCCOc1ccccc1CN1CCN(Cc2cc3ccccc3o2)CC1 | 57 | 3250 | 1.1 | > 10000 | 488 | 535 |  |
|  |  |  |  |  |  |  | COc1ccc(CN2CCN(Cc3cc4ccccc4o3)CC2)cc1 | 15 | 2190 | 38 | 2700 | 2.7 | 103 | 3.63 |
|  |  |  |  |  |  |  | FCCCOc1ccccc1CN1CCN(Cc2cc3ccccc3o2)CC1 | 184 | 3380 | 60 | > 10000 | 9.1 | 542 |  |
|  |  |  |  |  |  |  | CCCOc1cccc(CN2CCN(Cc3cc4ccccc4o3)CC2)c1 | 259 | 774 | 11 | 2980 | 177 | 1920 |  |
|  |  |  |  |  |  |  | CCOc1ccccc1CN1CCN(Cc2cc3ccccc3o2)CC1 | 72 | 468 | 8 | 6000 | 37.1 | 295 |  |
|  |  |  |  |  |  |  | CCOc1cccc(CN2CCN(Cc3cc4ccccc4o3)CC2)c1 | 302 | 1720 | 3 | 4540 | 80 | 238 |  |

From ChEMBL document CHEMBL1212881, “Design, synthesis, and structure-affinity relationships of regioisomeric N-benzyl alkyl ether piperazine derivatives as sigma-1 receptor ligands” (J Med Chem, 2010)
